Each structure is given as a SMILES string. Values joined by “and” are separate entries in the source; they are usually repeats but may differ in a detail not shown here. Equal entries are not always repeated. Out of some 360,000 compounds screened, about 950 (0.26%) were called active.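 How the source made its calls: active means inhibition above a per-plate limit, mean inhibition of low control wells plus 3 SD (cut at about 25% in these data); inactive means the rest.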 The sample as a whole holds a higher share of actives than the screen did. Some compounds were tested as several samples or in several runs, with calls that do not always agree.

ADP-ribosylation factor GTPase-activating protein 1 (Rattus norvegicus), sequence (Q62848 1-136 limits assumed): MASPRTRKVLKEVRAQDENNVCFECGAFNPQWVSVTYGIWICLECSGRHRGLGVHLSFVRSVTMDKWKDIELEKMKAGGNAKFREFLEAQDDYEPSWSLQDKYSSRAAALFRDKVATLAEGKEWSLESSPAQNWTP

This assay addresses ADP-ribosylation factor GTPase-activating protein 1 (Rattus norvegicus) (UniProt Q62848). In words: inhibitors of rat ARFGAP1 GAP activity, primary screen, biochemical, fluorescence polarization, GDP tracer (AID 651572).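 Further: 0% = DMSO wells with enzyme and 100% = wells lacking Arfgap1.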 The note with it: Arfgap1-stimulated ARF1 GTP hydrolysis, GDP FP detection; at 16.5 µM; stronger effect = higher value. The gist of the method: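 Repeats: one replicate per compound; assay system: rat Arfgap1 catalytic domain, aa 1-136; times: enzyme reaction 120 min at 25 °C after 20 min preincubation; detection: FP of antibody-bound GDP Alexa 633 tracer, ex 620/em 688 nm; benchmarks: high control wells lacking Arfgap1, low control full reaction with DMSO; reagent: human ARF1(Δ1-17)-GTP substrate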
With `CSc1ccc(Oc2cccc3c2S(=O)(=O)N([C@H](C)c2ccccc2)C[C@@H](COCc2ccccc2)O3)cc1C`, the inhibition (commonly the drop in the measured response relative to a control, in per cent) is -6.49% (inactive).
Regarding `CCNS(=O)(=O)c1ccc(NC(=O)c2cncc(Br)c2)cc1`, the inhibition was -3.5% (inactive).
For the molecule `CCOC(=O)C1=C(C(=O)OCC)C2N(Cc3ccc(C#N)cc3)c3ccccc3[C@@]23C[C@@H](C(=O)OC)N(S(=O)(=O)c2ccc(F)cc2)C3=N1` (stereo partly drawn), the inhibition is 6.03% (inactive).
In the case of `Cc1cccc(OCC(O)CN2CCN(S(=O)(=O)c3ccc(C)cc3C)CC2)c1` (stereo not drawn) it was 10.2% (inactive); in that of `COc1ccc(NC(=O)CSc2nc(N)c(-c3ccccc3)c(=O)[nH]2)cc1`, 5.45% (inactive); in that of `O=S(=O)(c1cccs1)N1CCCc2nc(-c3ccc(Br)cc3)ccc21`, -3.29% (inactive).
In the case of `COC(=O)c1cc2c(c3c4ccccc4n(S(=O)(=O)c4cccc(C)c4)c13)C(=O)N(Cc1ccccc1)C2` it was 46.8% (active); in that of `Cc1ccc(NC(=O)N2c3ccccc3SC2c2ccco2)c(C)c1` (stereo not drawn), -11.2% (inactive); in that of `CC(C)n1c(=O)[nH]c2cc(C(=O)Nc3ccccc3)ccc21`, 9.47% (inactive).
The same measure for `CC(=O)C1=C(C)N(Cc2ccc(Cl)cc2)C(=S)NC1c1ccc(F)cc1` (stereo not drawn): -8.75% (inactive); for `CC(C)(C)n1nc(C2CC2)c(Br)c1NC(=O)c1ccccc1F`: -8.2% (inactive); for `C#C[C@]1(O)CC[C@H]2[C@@H]3CCC4=CC(=O)CC[C@@H]4[C@H]3CC[C@@]21CC`: -2.58% (inactive) and 25.1% (active).
As to `O=C(NCCCN1CCOCC1)c1cnn2c(-c3ccccc3)cc(-c3ccccc3)nc12`, the inhibition is -2.5% (inactive).
With `COCc1[nH]nc2c1C(c1ccccc1)N(c1ccccc1)C2=O` (stereo not drawn), the inhibition is 8.17% (inactive).
Regarding `CCCCCCCCN1C(=O)[C@@H](CC(=O)NCc2ccccc2)C[C@@]2(C(=O)OC)C1=C[C@H](C(C)(C)C)O[C@@H]2C`, the inhibition is 1.82% (inactive).
In the case of `COC(=O)C1=C(C)N(Cc2cccc(C(F)(F)F)c2)C(=NCc2ccccc2)NC1c1ccc(Cl)cc1` (stereo not drawn), the inhibition is -7.39% (inactive).
As for `CC(C)(C)NC(=O)CSc1nnc(NC(=O)CCc2ccccc2)s1`, the inhibition is 0.73% (inactive).
As for `COC(=O)C1=C(C)N(Cc2ccc(F)cc2)C(=S)NC1c1cccc(Cl)c1` (stereo not drawn), the inhibition was 0.22% (inactive).
As for `COC(=O)[C@]12C[C@H](CC(=O)NCc3ccc(OC)c(OC)c3)C(=O)N(Cc3ccccc3)C1=C[C@H](C(C)C)O[C@@H]2C1CC1`, the inhibition is 1.55% (inactive).
`COc1ccc(CNC(=O)C2CCN(C(=O)c3ccco3)CC2)cc1`: the inhibition is 9.83% (inactive).
Consider `Cn1c(=O)[nH]c(=O)c2c1nc(N1CCN(CCO)CC1)n2CCSc1nc2ccccc2s1`, for which the inhibition is 38.1% (active).
In the case of `COC(=O)[C@]12C[C@H](CC(=O)NCCC(C)C)C(=O)N(CCc3ccc(OC)c(OC)c3)C1=C[C@H](C(C)(C)C)O[C@@H]2C` it was 6.73% (inactive).
The same measure for `O=S1(=O)c2c(cccc2N2CCCCC2)O[C@H](COCc2ccccc2)CN1C1CC1`: 0.4% (inactive); for `C[C@H](CO)N1C[C@H](C)[C@@H](CN(C)C(=O)Nc2ccccc2F)OCc2cn(nn2)CCCC1=O`: 5.05% (inactive); for `CC(C)c1ccc(/C=C/C(=O)NCCCN2CCOCC2)cc1`: -5.51% (inactive).
As to `COC(=O)c1cc2c(c3c4cc(F)ccc4n(S(=O)(=O)c4ccccc4)c13)C(=O)N(Cc1ccccc1OC)C2`, the inhibition was -6.31% (inactive).
As to `CCOC(=O)/C=C/c1ccccc1O`, the inhibition was 1.41% (inactive).
In the case of `Nc1[nH]c(C(=O)c2ccc(Br)cc2)c(-c2ccc3c(c2)OCO3)c1C(=O)NCCc1c[nH]c2ccccc12` it was 15.2% (inactive); in that of `COc1ccccc1OCc1nnc(SCC(N)=O)n1-c1ccccc1`, 3.32% (inactive).
In the case of `CN(CC(=O)Nc1cccc(F)c1)C(=O)CC1CCCC1` it was -2.56% (inactive).
In the case of `COCCNC(=S)N(C)[C@H]1C[C@H]2c3[nH]c4ccccc4c3CCN2C[C@H]1[C@H](C)O` it was 8.23% (inactive); in that of `CCN(CC)c1ccc(NC(=O)CN2CCN(c3ccccn3)CC2)cc1`, 45.5% (active).
In the case of `CCc1cccc(NC(=O)C2CCCN(S(=O)(=O)c3ccc4[nH]c(=O)ccc4c3)C2)c1` (stereo not drawn), the inhibition is -1.05% (inactive).
The same measure for `C[C@@H]1CN([C@H](C)CO)C(=O)CCCn2cc(nn2)CO[C@H]1CN(C)C(=O)Nc1ccc(N2CCCCC2)cc1`: -7.3% (inactive); for `O=c1[nH]c(-c2ccccc2)cn1C1CCN(Cc2ccc(-c3nc4ccc(F)cc4nc3-c3ccccc3)cc2)CC1`: 6.41% (inactive); for `O=S1(=O)c2c(cccc2N2CCCC2)O[C@H](COCc2ccccc2)CN1C1CC1`: -15.6% (inactive).
Regarding `COc1cccc(CNc2ncc(-c3ccccc3)n2C)c1`, the inhibition was -4.8% (inactive).
In the case of `COc1cccc(CNc2nc(C(F)(F)F)nc3ccccc23)c1` it was 27.8% (active).
For the molecule `OC(COc1ccc(CN2CCSCC2)cc1)CN1CCCCC1` (stereo not drawn), the inhibition is -6.07% (inactive).
The same measure for `CC(C)CNc1cccc2c1S(=O)(=O)N[C@H](C)CO2`: 1.59% (inactive); for `CN(C)CCNC(=O)c1ccc(-c2cn3c(-c4ccc(Oc5ccccc5)cc4)cnc3cn2)cc1`: 40.4% (active); for `C=CC[C@]12C[C@@]3(O[C@H](c4ccc(C(F)(F)F)cc4)N=C3C[C@H](c3ccc(OC)cc3)[C@H]1C)N(C1CCN(Cc3ccccc3)CC1)C2=O`: 4.67% (inactive).
The same measure for `COc1ccc(CNC(=O)C(C)NCc2ccccc2Cl)cc1` (stereo not drawn): -1.63% (inactive); for `O=C(C(=O)N1CCC(CNS(=O)(=O)Cc2ccccc2)CC1)c1cc2ccccc2o1`: 10.3% (inactive); for `O=C(Nc1cccc(-c2nc3ccccc3[nH]2)c1)c1ccc(C(=O)Nc2cccc(-c3nc4ccccc4[nH]3)c2)cc1`: 47.5% (active).
In the case of `Cc1cc(C)cc(NC(=O)C2CCCN(S(=O)(=O)c3ccc4[nH]c(=O)ccc4c3)C2)c1` (stereo not drawn), the inhibition was 27.2% (active).
In the case of `COC(=O)[C@]12C[C@H](CC(=O)NCCCCc3ccccc3)C(=O)N(Cc3ccc4c(c3)OCO4)C1=C[C@H](C(C)(C)C)O[C@@H]2C` it was 2.49% (inactive).
In the case of `CC[C@H](NC(=O)[C@H](Cc1ccccc1)NC(=O)[C@H]1O[C@@H](n2cnc3c(=O)[nH]c(N)nc32)[C@H](O)[C@@H]1O)c1ccccc1` it was 10% (inactive); in that of `COC(=O)CCc1sc(Nc2ccc(Br)cc2)nc1-c1ccc(OC)cc1`, 7.69% (inactive); in that of `CCn1c(SCC(=O)N2CCCC2=O)nc2ccccc21`, -1.54% (inactive).
In the case of `CN[C@H]1C[C@H]2c3[nH]c4c(-c5ccccc5)cccc4c3CCN2C(=O)[C@H]1[C@H](C)O` it was 6.11% (inactive).
For `O=C(O)CCn1c(SCc2cc(=O)n3ccccc3n2)nc2ccsc2c1=O`, the inhibition was 9.88% (inactive).
As to `O=C(CCc1ccccc1)Nc1ncc([N+](=O)[O-])s1`, the inhibition is 29% (active).
The same measure for `CCOC(=O)N1CCN(C(=O)C[C@H]2C[C@@]3(C(=O)OC)C(=C[C@H](C4CCCC4)O[C@@H]3C)N(Cc3ccccc3)C2=O)CC1`: -0.91% (inactive).
The same measure for `C[C@H](O)[C@@H]1CN2CCc3ccc(-c4ccc5c(c4)OCO5)cc3[C@@H]2C[C@@H]1N(C)C(=O)C1CCCCC1`: -7.53% (inactive).
In the case of `C=CCN1C(=O)N(Cc2ccccc2)c2ccccc2S1(=O)=O`, the inhibition was -1.51% (inactive).
As for `CCOc1ccccc1C(=O)N1CCC[C@@H]1C(=O)N1CCC[C@H]1C(=O)NCc1ccccc1`, the inhibition is 2.51% (inactive).
In the case of `CN(C)C(=O)N1CCN(C(=O)[C@@H](Cc2ccccc2)NC(=O)[C@H]2O[C@@H](n3ccc(N)nc3=O)[C@H](O)[C@@H]2O)CC1` it was 5.01% (inactive); in that of `CC1CCN(C(=O)c2ncn3c2C(=O)N[C@@H](C)C3)CC1`, 5.31% (inactive); in that of `O=C(/C=C/c1cn(-c2ccccc2)nc1-c1ccc2c(c1)OCCO2)NCCCN1CCOCC1`, 25.8% (active).
On to `CCOc1ccc(C(=O)Nc2cccc(SC)c2)cc1`, for which the inhibition was 2.92% (inactive).
The same measure for `COc1ccc(CNC(=O)C(Cc2ccccc2)n2cccc2)cc1` (stereo not drawn): 33.6% (active); for `O=C(NCc1ccccc1)[C@H]1CCCN1C(=O)[C@@H]1CCCN1C(=O)c1ccc(Cl)cc1Cl`: 11.1% (inactive).
The same measure for `COc1ccccc1-c1ccc([C@@H]2C[C@H]3[C@H](CON3C)CN2S(=O)(=O)c2cc(Cl)cc(Cl)c2)cc1`: 5.63% (inactive).
The same measure for `COc1ccc(C(CNC(=O)c2cccc(NS(=O)(=O)c3ccc(C)c(F)c3)c2)N2CCCC2)cc1` (stereo not drawn): 16.5% (inactive); for `CCCCCCCCN1C(=O)[C@@H](CC(=O)NCc2ccc(C)o2)C[C@@]2(C(=O)OC)C1=C[C@H](C(C)(C)C)O[C@@H]2C`: 13.1% (inactive).
In the case of `COC(=O)C1=C(C)N(Cc2ccc(C(F)(F)F)cc2)C(=NCc2ccc(C(F)(F)F)cc2)NC1c1cccc(Cl)c1` (stereo not drawn), the inhibition is 9.23% (inactive).
The same measure for `O=C(Nc1c(Cl)c(C2CC2)nn1-c1ccccc1)C(Cl)(Cl)Cl`: 1.34% (inactive); for `Cc1ccc2nc(SCC(=O)N3CC(C)OC(C)C3)nc(=O)n2c1` (stereo not drawn): 83.6% (active); for `COC(=O)C1=C(C)N(Cc2cccc(C(F)(F)F)c2)C(=NCc2ccccc2)NC1c1ccccc1C(F)(F)F` (stereo not drawn): 18.8% (inactive).
In the case of `O=C(NCc1ccc(F)cc1)C1CCC(CNc2c(N3CCOCC3)c(=O)c2=O)CC1` (stereo not drawn) it was 2.8% (inactive); in that of `CCOC(=O)CNC(=O)N(C)[C@H]1C[C@H]2c3[nH]c4c(-c5ccc6c(c5)OCO6)cccc4c3CCN2C(=O)[C@H]1[C@H](C)O`, -1.05% (inactive).
In the case of `COc1ccc(SSc2ccc(OC)cc2C(=O)O)c(C(=O)O)c1` it was -0.05% (inactive).
In the case of `Brc1ccc(COCCc2cn(Cc3ccccc3)c3ccccc23)cc1`, the inhibition was 10.9% (inactive).
For `COCCCNc1ccn2nc(-c3ccc(CC(C)C)cc3)cc2n1`, the inhibition was 12.8% (inactive).
The same measure for `Cc1ccc2nc(SCC(=O)Nc3cccc4ccccc34)nc(=O)n2c1`: 8.63% (inactive); for `CC(C)CCSc1ncnc2c1oc1nc3c(cc12)COC(C)(C)C3`: 28.1% (active); for `N#Cc1ccc(OCCCN2CCC(C(O)(c3ccccc3)c3ccccc3)CC2)c(F)c1`: -2.6% (inactive).

Values taken from PubChem BioAssay AID651572 (The Scripps Research Institute Molecular Screening Center, 2012).
